Data set [1] concerns AIA mice. Put plainly: Immunofluorescence staining of synovial tissues of AIA mice. The data set is classed as in vivo, C57BL/6 mice. To be noted: for fluorescence signal of iNOS (M1 macrophages) in synovial tissues: n = 3; for synovial pannus / neovascularization (CD31 expression): n = 3 (Fig. 6c, Figure S14). In short, it runs like this: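 AIA was induced in male C57BL/6 mice with CFA s.c., followed a week later by IFA into the hind pads. Knees received 20 μL intra-articular treatment twice weekly for 4 weeks. Knee joint sections were stained overnight at 4 °C with antibodies to CD31, F4/80, CD206 or iNOS (1:300), then Alexa Fluor 488 or Cy3 secondaries (1:8000, 2 h, room temperature) and DAPI. Imaging was by fluorescence microscopy, n = 3.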

The subject of data set [2] is AIA mice. Put plainly: Therapeutic effect in adjuvant-induced arthritis. The data set is classed as in vivo, C57BL/6 mice. To be noted: n = 5; for paw swelling after 4 weeks of treatment: 20 μL intra-articular, both knees, twice a week for 4 weeks; for clinical score: dynamic, up to 28 days; for skin temperature of hind paws: infrared camera, 28th day after administration. The method, boiled down: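 Male C57BL/6 AIA mice (CFA s.c. in the fore underarm; IFA into both hind pads a week later; treatment after one further week) were randomised to groups of n = 5. Dosing was 20 μL intra-articular into both knees twice weekly for 4 weeks. Arthritis was scored clinically, joint diameter was measured weekly by vernier caliper, and hind-paw skin temperature was recorded by infrared camera on day 28.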

Data set [3] relates to AIA mice. Put plainly: Histology and immunohistochemistry of knee joints of AIA mice. The data set is classed as in vivo, C57BL/6 mice. The following applies: day 28. The method, boiled down:
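Male 8-week C57BL/6 mice received CFA (1% w/v) s.c. in the fore underarm, then the same dose of IFA into both hind pads a week later. One week on, 20 μL test hydrogel or PBS was given intra-articularly into both knees twice weekly for 4 weeks (n = 5). On day 28 knees were fixed in 4% paraformaldehyde, EDTA-decalcified 30 days, stained H&E and safranin-O/fast green, and Mankin-scored.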

In data set [4] the test system is RA-FLS. Put plainly: Transwell invasion assay. The data set is classed as cell-based. To be noted: transwell with Matrigel, 100 μM, 24 h, n = 6. The method, boiled down:
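RA-FLS were serum-starved 12 h and mixed with hydrogels or MTX solution (100 μM). They were seeded in the upper transwell chamber in serum-free medium with 12.5% Matrigel, with 20% FBS medium below as chemoattractant. After 24 h, invaded cells were stained with 2% crystal violet and counted microscopically, n = 6.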

Data set [5] relates to M1 macrophages (LPS-induced RAW264.7). Put plainly: RT-qPCR of M1 markers in LPS-induced RAW264.7. The data set is classed as cell-based, Mice. The following applies: 100 μM, 24 h, compared to control group (LPS), n = 3. The method, boiled down:
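RAW264.7 cells were polarised to M1 with 1% w/v LPS medium for 24 h, then treated with test compound or hydrogel (100 μM) for 24 h. Total RNA was extracted with TRIzol, and iNOS, IL-6 and TNF-α mRNA were quantified by RT-qPCR.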
(In qPCR the cycle at which signal appears reflects the starting amount.)

Data set [6] deals with RAW264.7 cells. Put plainly: Immunofluorescence staining of iNOS and CD206 on RAW264.7. To be noted: 100 μM, 24 h. It is filed as cell-based, Mice. The method, boiled down:
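RAW264.7 cells were polarised with 1% w/v LPS-containing medium for 24 h, then exposed to test compound or hydrogel (100 μM) for another 24 h. Cells were immunostained for iNOS (M1) and CD206 (M2) and imaged by fluorescence.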

Data set [7] deals with RA-FLS. Put plainly: Wound-healing. The data set is classed as cell-based. To be noted: 100 μM, 48 h culture then scratch, n = 6. The method, boiled down:
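RA-FLS were serum-starved 12 h, mixed with hydrogels (formed from 100 μM peptide) or MTX solution (100 μM), and cultured 48 h. Monolayers were then scratched. Migration rate was calculated from healed area after a further 12 and 24 h, n = 6.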

For data set [8], the target named is proteinase K (Parengyodontium album, UniProt P06873). Put plainly: Biostability of hydrogels exposed to proteinase K. It is filed as in vitro ADME. The following applies: for change of HPLC peak after addition of proteinase K: 37 °C, HPLC spectra (Fig. 1e). The method, boiled down:
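Peptide (1 mg in 5 mL PBS) incubated at 37 °C with proteinase K (3.2 units/mL). Aliquots were taken at each time point and analysed by reverse-phase HPLC on a C18 column, eluting with MeOH and water (each with 0.05% TFA).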

Data set [9] concerns RA synovial fibroblast (RA-FLS). Put plainly: MTT cell viability, RA-FLS. The data set is classed as cell-based. To be noted: 48 h. The method, boiled down: (§1)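 Cells were seeded at 10^4 per well and exposed for 48 h to test compound or hydrogel at 200, 100, 50, 10, 5 or 0 μM. Viability was read by MTT absorbance at 490 nm.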
Data set [10] relates to HUVEC. Put plainly: Live/dead staining, HUVEC. The data set is classed as cell-based, human. The following applies: 100 μM, 48 h, Calcein AM/PI; MTX-loaded compared to MTX-GFFY and free MTX groups. The method, boiled down:
(§2)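 Cells were exposed to hydrogels or free MTX (100 μM) for 48 h, stained with Calcein AM (live) and propidium iodide (dead), and imaged by fluorescence microscopy.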

The test system of data set [11] is human umbilical vein endothelial cell (HUVEC). Put plainly: MTT cell viability, HUVEC. The data set is classed as cell-based. To be noted: 5-200 μM, 48 h, n = 3. In short, it runs like this: as §1
Data set [12] has as its system M1 macrophages (LPS-induced RAW264.7). Put plainly: Western blot of M1 markers in RAW264.7. It is filed as cell-based, Mice. To be noted: 100 μM, 24 h, compared to control group (LPS), n = 3. The method, boiled down: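 RAW264.7 cells were polarised with […] LPS for 24 h, then treated with test compound or hydrogel (100 μM) for 24 h. Lysate protein was quantified by Bradford assay, run on 10% SDS-PAGE and transferred to PVDF. Membranes were probed overnight at 4 °C for iNOS, IL-6 and TNF-α, then secondary antibody for 120 min at room temperature. Detection was by chemiluminescence, with tubulin reference and densitometry, n = 3.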
For orientation: In western blotting, separated proteins are transferred to a membrane and probed.

Data set [13] deals with RA-FLS. Put plainly: Live/dead staining, RA-FLS. The data set is classed as cell-based. To be noted: 100 μM, 48 h, Calcein AM/PI.
In data set [14] the test system is AIA mice. Put plainly: Serum inflammatory cytokines in AIA mice. It is filed as in vivo, C57BL/6 mice. To be noted: compared to PBS group, without statistical difference, n = 3 (Figure S13).
In data set [15] the test system is L929. Put plainly: Live/dead staining, L929. It is filed as cell-based, mouse. To be noted: 100 μM, 48 h, Calcein AM/PI; MTX-loaded compared to MTX-GFFY and free MTX groups. The method, boiled down: as §2
For data set [16], the system named is mouse fibroblast (L929). Put plainly: MTT cell viability, L929. The data set is classed as cell-based. The following applies: 5-200 μM, 48 h, n = 3. In short, it runs like this: as §1
Data set [17] can be described thus: Gelation by heating-cooling and recovery after injection. It is filed as physicochemical. In short, it runs like this: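 Gels were formed by dissolving peptide in PBS/Na2CO3 (pH 7.4), heating 30 s (flame or 100 °C water bath), then cooling at room temperature. Samples went onto the rheometer right after gelation: 40 mm parallel plates, 500 μm gap, frequency sweep 0.1–100 rad/s at 1% strain. Gel was measured before and after injection.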

[18] abbreviates: hydrogel exposed to proteinase K at 37 °C, images (Figure S8).

Numbered stars: 1 amine (or outer) side, 2 acyl side, 3 side chain; on linkers, the order of the positions; unused ones are H or OH. Square brackets hold non-standard residues; d marks the D form. Peptide text beside a SMILES is read from it. * marks the point of attachment. DAMPA = CN(Cc1cnc2nc(N)nc(N)c2n1)c1ccc(C(=O)*)cc1; γGlu = O=C(O)[C@H](CCC(=O)[*:2])N[*:1]

Chain of proteinase K (P06873 106-384, species assumed): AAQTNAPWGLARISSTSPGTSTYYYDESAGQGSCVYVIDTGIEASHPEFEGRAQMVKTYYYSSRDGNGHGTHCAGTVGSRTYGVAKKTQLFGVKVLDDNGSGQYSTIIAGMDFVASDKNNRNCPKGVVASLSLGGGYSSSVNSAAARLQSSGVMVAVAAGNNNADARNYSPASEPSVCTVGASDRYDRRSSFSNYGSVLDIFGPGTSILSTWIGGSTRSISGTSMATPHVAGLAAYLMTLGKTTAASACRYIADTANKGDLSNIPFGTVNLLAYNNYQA

As to `CN(Cc1cnc2nc(N)nc(N)c2n1)c1ccc(C(=O)N[C@@H](CCC(=O)O)C(=O)O)cc1` [MTX, methotrexate, reference compound], in data set [1], the “fluorescence signal of iNOS (M1 macrophages) in synovial tissues” value (“fluorescence signal of iNOS” for short) is on record as “significantly decreased” and the “synovial pannus / neovascularization (CD31 expression)” value was “lowest among all treatment groups”. Further, in data set [2], the “paw swelling after 4 weeks of treatment” value is on record as “paw swelling was alleviated”, the clinical score entry is “gradually decreased” and the “skin temperature of hind paws” value was “below 33 °C”. In addition, in [3], the “synovial hyperplasia and joint structure (H&E staining)” value is listed as “synovial evasion was inhibited”. For the same compound, the “RA-FLS invasion into the lower chamber (cell numbers)” value in data set [4] is recorded as “inhibited approximately half”. The “relative gene expression of M1 markers (IL-6, TNF-α, iNOS)” value in data set [5] was “not obvious”. Besides, the “expression of iNOS (M1 marker) in RAW264.7 cells” value in [6] is recorded as “significantly decreased”. In data set [7] (12 h), the “wound-healing rate at 12 h” value amounted to 50%. Further, the “wound-healing rate at 24 h” value in data set [7] worked out at 100%.
As for `CN(Cc1cnc2nc(N)nc(N)c2n1)c1ccc(C(=O)N[C@@H](CCC(=O)NCC(=O)N[C@@H](Cc2ccccc2)C(=O)N[C@@H](Cc2ccccc2)C(=O)N[C@@H](Cc2ccc(O)cc2)C(=O)O)C(=O)O)cc1` [MTX-GFFY] ({DAMPA-γGlu}-GFFY-OH), the “fluorescence signal of iNOS” value in data set [1] is “significantly decreased”. In addition, in data set [2], the “paw swelling after 4 weeks of treatment” value is recorded as “paw swelling was alleviated” and the “skin temperature of hind paws” value was “below 33 °C”. Also, the “time after which hydrogel became flowable” value in data set [8] (setting [18]) stood at 1 days. Besides, the “change of HPLC peak after addition of proteinase K” value in [8] is “gradually decreased”. Also, in data set [3], the “synovial hyperplasia and joint structure (H&E staining)” value is reported as “synovial evasion was inhibited”. In data set [9] (100 μM), the “effect on RA-FLS at 100 μM” value is on record as “mild effects”. Also, the “RA-FLS invasion into the lower chamber (cell numbers)” value in data set [4] is “obviously decreased”. In addition, in data set [7], the “wound-healing rate at 24 h” value is given as 50%.
Turning to `CN(Cc1cnc2nc(N)nc(N)c2n1)c1ccc(C(=O)N[C@@H](CCC(=O)NCC(=O)N[C@H](Cc2ccccc2)C(=O)N[C@H](Cc2ccccc2)C(=O)N[C@H](Cc2ccc(O)cc2)C(=O)O)C(=O)O)cc1` [MTX-G^DF^DF^DY] ({DAMPA-γGlu}-G[dF][dF][dY]-OH), the “live/dead staining, HUVEC” value in data set [10] is “less L929 and HUVEC cells were dead”. Besides, the “effect on cell proliferation / cytotoxicity, HUVEC” value in data set [11] is on record as “reduced the cytotoxicity”. Moreover, in data set [1], the “fluorescence signal of iNOS” value is “lowest” and the “synovial pannus / neovascularization (CD31 expression)” value is given as “lowest among all treatment groups”. Also, the “expression of M1 macrophage related proteins (iNOS, IL-6, TNF-α)” value in [12] was “best inhibitory effect”. Moreover, the “live/dead staining, RA-FLS” value in [13] is given as “significantly enhanced the ratio of dead cells/live cells”. In addition, in [2], the “paw swelling after 4 weeks of treatment” value is recorded as “effectively relieved paw swelling” and the clinical score result is “lowest among all groups”. For the same compound, in data set [14], the “level of serum IL-6” value was “slightly lower” and the “level of serum TNF-α” value is given as “slightly lower”. Moreover, the “live/dead staining, L929” value in [15] is “less L929 and HUVEC cells were dead”. The “time hydrogel was stable in vitro” value in data set [8] (setting [18]) is given as “approximately 5 days”. For the same compound, the “change of HPLC peak after addition of proteinase K” value in data set [8] was “had no obvious change”. The “effect on cell proliferation / cytotoxicity, L929” value in data set [16] is given as “reduced the cytotoxicity”. Also, in data set [3], the “IL-6 expression level in synovial tissue (immunohistochemistry)” value is recorded as “decreased to a similar level to normal group”; the “synovial hyperplasia and joint structure (H&E staining)” value is recorded as “knee joint structure was well protected”. The “effect on RA-FLS proliferation at 50 μM” value in [9] (50 μM) is reported as “significantly inhibited RA-FLS proliferation”. Besides, in data set [4], the “RA-FLS invasion into the lower chamber (cell numbers)” value is listed as “obviously decreased”. For the same compound, in data set [5], the “relative gene expression of M1 markers (IL-6, TNF-α, iNOS)” value is “all marker genes of M1 macrophages were significantly down-regulated”. The “time until hydrogel became stable (dynamic gelation process)” value in data set [17] (10.317 mM (1 wt%) peptide in PBS, heating-cooling process (Figure S3)) is ≤ 2 min. Besides, the “time to return to gel after injection” value in data set [17] (rheology before and after injection (Fig. 1d)) was 5 min. Further, the “expression of iNOS (M1 marker) in RAW264.7 cells” value in [6] was “strongest inhibitory effect”. Moreover, in [7], the “wound-healing rate at 24 h” value is on record as 40%.

These data come from PMC9157599 (Materials Today Bio, 2022).
